From publication PMC7416082 (Journal of Inorganic Biochemistry, 2020)

Assays:
[1] = target: T1, human serum albumin (HSA) (Homo sapiens, UniProt P02768); test: HSA tryptophan fluorescence quenching; format: binding; conditions: for K(HSA), SA-binding constant: Scatchard equation; for % relative fluorescence intensity (I/Io, %) of HSA remaining: λem 340 nm, % of the initial HSA fluorescence; for kq(HSA), SA-quenching constant: τo = 10^−8 s
[2] = target: T2, bovine serum albumin (BSA) (Bos taurus, UniProt P02769); test: BSA competitive studies with site-markers warfarin and ibuprofen; format: binding; conditions: for BSA-binding constant K, marker: ibuprofen: presence of ibuprofen; for BSA-binding constant K, marker: warfarin: presence of warfarin; for BSA binding site from competition with site-markers: change of K(BSA) with warfarin / ibuprofen
CT DNA-EB conjugate = test: EB-displacement studies; format: binding, calf; conditions: for quenching constant kq (EB-DNA): τo = 23 ns
How it was run: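 CT DNA pre-bound with ethidium bromide in citrate/NaCl buffer, pH 7.0, at room temperature. Test compound was added from a DMSO stock (≤5% v/v DMSO final), and the decrease in EB-DNA emission at 592 nm was monitored. KSV was obtained by Stern-Volmer analysis. kq was calculated from KSV using a literature EB-DNA lifetime τo = 23 ns.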

CT DNA = CT DNA binding studies by cyclic voltammetry; set-up: species or system calf; conditions: for Epa(f), anodic potential / Epc(f), cathodic potential / Epa(b), anodic potential / Epc(b), cathodic potential: Co(II)/Co(I) couple, DMSO/buffer; for Epa(f), anodic potential / Epc(f), cathodic potential: absence of CT DNA; for Epa(b), anodic potential / Epc(b), cathodic potential: presence of CT DNA; for Kr/Kox, ratio of equilibrium DNA-binding constants of reduced and oxidized form: Eq. S3; for ΔEpa = Epa(b) − Epa(f) / ΔEpc = Epc(b) − Epc(f): shift upon addition of CT DNA
[3] = Solubility and stability of the isolated complexes; format: physicochemical
[4] = target: T2, bovine serum albumin (BSA); test: BSA tryptophan fluorescence quenching; format: binding; conditions: for K(BSA), SA-binding constant: Scatchard equation; for % relative fluorescence intensity (I/Io, %) of BSA remaining: λem 345 nm, % of the initial BSA fluorescence; for kq(BSA), SA-quenching constant: τo = 10^−8 s
[5] = target: T1, human serum albumin (HSA); test: HSA competitive studies with site-markers warfarin and ibuprofen; format: binding; conditions: for HSA-binding constant K, marker: ibuprofen: presence of ibuprofen; for HSA-binding constant K, marker: warfarin: presence of warfarin

T1 sequence (P02768 25-609): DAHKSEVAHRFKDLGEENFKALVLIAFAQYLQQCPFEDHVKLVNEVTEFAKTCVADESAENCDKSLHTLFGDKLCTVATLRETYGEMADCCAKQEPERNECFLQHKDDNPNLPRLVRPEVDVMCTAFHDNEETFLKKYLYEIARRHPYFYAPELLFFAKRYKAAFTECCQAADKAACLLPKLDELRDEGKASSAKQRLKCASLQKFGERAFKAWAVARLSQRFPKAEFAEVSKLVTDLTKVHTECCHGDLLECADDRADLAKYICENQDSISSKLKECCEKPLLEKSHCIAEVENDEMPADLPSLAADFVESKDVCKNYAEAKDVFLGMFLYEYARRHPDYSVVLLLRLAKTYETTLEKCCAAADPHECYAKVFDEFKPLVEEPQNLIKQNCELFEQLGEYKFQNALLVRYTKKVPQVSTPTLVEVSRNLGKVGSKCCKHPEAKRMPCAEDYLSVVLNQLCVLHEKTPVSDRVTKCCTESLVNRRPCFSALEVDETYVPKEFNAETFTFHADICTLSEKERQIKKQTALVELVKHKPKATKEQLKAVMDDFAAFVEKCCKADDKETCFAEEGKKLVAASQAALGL
T2 sequence (P02769 25-607): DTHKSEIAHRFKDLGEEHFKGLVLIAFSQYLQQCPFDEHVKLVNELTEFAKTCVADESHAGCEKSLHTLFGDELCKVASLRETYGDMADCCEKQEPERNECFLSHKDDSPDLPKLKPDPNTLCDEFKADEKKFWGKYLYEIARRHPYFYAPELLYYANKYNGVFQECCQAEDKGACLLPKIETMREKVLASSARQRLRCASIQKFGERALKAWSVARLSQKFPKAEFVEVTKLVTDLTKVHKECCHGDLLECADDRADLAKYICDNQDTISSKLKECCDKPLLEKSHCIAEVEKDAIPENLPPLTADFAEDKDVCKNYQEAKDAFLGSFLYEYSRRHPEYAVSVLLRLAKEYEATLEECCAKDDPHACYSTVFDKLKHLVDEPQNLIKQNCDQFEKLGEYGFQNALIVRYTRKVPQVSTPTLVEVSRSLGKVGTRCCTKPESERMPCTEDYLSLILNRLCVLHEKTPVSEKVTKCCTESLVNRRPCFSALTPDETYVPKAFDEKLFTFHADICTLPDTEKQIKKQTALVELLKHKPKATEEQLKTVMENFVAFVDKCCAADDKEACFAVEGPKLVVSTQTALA

Row | K(HSA), SA-binding constant [1] | % relative fluorescence intensity (I/Io, %) of HSA remaining [1] [%] | kq(HSA), SA-quenching constant [1] | BSA-binding constant K, no marker [2] | BSA-binding constant K, marker: ibuprofen [2] | BSA-binding constant K, marker: warfarin [2] | Stern-Volmer constant KSV (EB-DNA) (CT DNA-EB conjugate) | quenching constant kq (EB-DNA) (CT DNA-EB conjugate) | Epa(f), anodic potential (CT DNA) [mV] | Epc(f), cathodic potential (CT DNA) [mV] | Epa(b), anodic potential (CT DNA) [mV] | Epc(b), cathodic potential (CT DNA) [mV] | Kr/Kox, ratio of equilibrium DNA-binding constants of reduced and oxidized form (CT DNA) | ΔEpa = Epa(b) − Epa(f) (CT DNA) | ΔEpc = Epc(b) − Epc(f) (CT DNA) | Solubility [3] | K(BSA), SA-binding constant [4] | % relative fluorescence intensity (I/Io, %) of BSA remaining [4] [%] | kq(BSA), SA-quenching constant [4] | HSA-binding constant K, no marker [5] | Substance | also measured
1 | 7.37(±0.35) × 10^5 M^−1 | 21.2 | 1.83(±0.12) × 10^13 M^−1 s^−1 | 4.27(±0.22) × 10^5 M^−1 | 1.19(±0.05) × 10^5 M^−1 | 2.23(±0.08) × 10^5 M^−1 | 1.76(±0.04) × 10^5 M^−1 | 7.65(±0.17) × 10^12 M^−1 s^−1 | −440 | −720 | −500 | −680 | 0.84 | −60 mV | +40 mV | soluble in DMSO and DMF | 4.27(±0.22) × 10^5 M^−1 | 26.5 | 1.37(±0.06) × 10^13 M^−1 s^−1 | 1.20(±0.05) × 10^6 M^−1 | [Co(indo-O,O′)2(phen)] [complex 4] | HSA-binding constant K, marker: ibuprofen [5]: 3.42(±0.11) × 10^5 M^−1; HSA-binding constant K, marker: warfarin [5]: 5.72(±0.18) × 10^5 M^−1; HSA binding site from competition with site-markers ([5]; change of K(HSA) with warfarin / ibuprofen): evident preference for the Sudlow's site 2 in subdomain IIIA
2 | 7.06(±0.31) × 10^5 M^−1 | 28.8 | 9.01(±0.28) × 10^12 M^−1 s^−1 | 3.72(±0.12) × 10^5 M^−1 | 1.56(±0.08) × 10^5 M^−1 | 4.50(±0.24) × 10^5 M^−1 | 1.39(±0.05) × 10^5 M^−1 | 6.03(±0.23) × 10^12 M^−1 s^−1 | −495 | −690 | −480 | −700 | 1.04 | +15 mV | −10 mV | soluble in DMSO and DMF | 3.72(±0.12) × 10^5 M^−1 | 33.5 | 1.04(±0.07) × 10^13 M^−1 s^−1 | 7.06(±0.31) × 10^5 M^−1 | [Co(indo-O)2(H2O)2(μ-Cl)]n·n(MeOH·H2O) [complex 1] | BSA binding site from competition with site-markers [2]: preference for the Sudlow's site 2 in subdomain IIIA; HSA-binding constant K, marker: ibuprofen [5]: 2.72(±0.10) × 10^5 M^−1; HSA-binding constant K, marker: warfarin [5]: 4.18(±0.11) × 10^5 M^−1

Row | Substance | K(HSA), SA-binding constant [1] | % relative fluorescence intensity (I/Io, %) of HSA remaining [1] [%] | kq(HSA), SA-quenching constant [1] | BSA-binding constant K, no marker [2] | BSA-binding constant K, marker: ibuprofen [2] | BSA-binding constant K, marker: warfarin [2] | Stern-Volmer constant KSV (EB-DNA) (CT DNA-EB conjugate) | quenching constant kq (EB-DNA) (CT DNA-EB conjugate) | Epa(f), anodic potential (CT DNA) [mV] | Epc(f), cathodic potential (CT DNA) [mV] | Epa(b), anodic potential (CT DNA) [mV] | Epc(b), cathodic potential (CT DNA) [mV] | Kr/Kox, ratio of equilibrium DNA-binding constants of reduced and oxidized form (CT DNA) | ΔEpa = Epa(b) − Epa(f) (CT DNA) | ΔEpc = Epc(b) − Epc(f) (CT DNA) | Solubility [3] | K(BSA), SA-binding constant [4] | % relative fluorescence intensity (I/Io, %) of BSA remaining [4] [%] | kq(BSA), SA-quenching constant [4] | HSA-binding constant K, no marker [5] | also measured
3 | [Co2(μ-indo-O,O′)2(indo-O)2(bipy)2(μ-H2O)]·3.3MeOH [complex 2] | 1.20(±0.05) × 10^6 M^−1 | 5.1 | 8.49(±0.25) × 10^13 M^−1 s^−1 | 6.77(±0.26) × 10^5 M^−1 | 3.50(±0.13) × 10^5 M^−1 | 5.48(±0.13) × 10^5 M^−1 | 1.63(±0.05) × 10^5 M^−1 | 7.07(±0.20) × 10^12 M^−1 s^−1 | −475 | −712 | −520 | −675 | 0.93 | −45 mV | +37 mV | soluble in DMSO and DMF | 6.77(±0.26) × 10^5 M^−1 | 7.2 | 7.14(±0.12) × 10^13 M^−1 s^−1 | 8.82(±0.30) × 10^5 M^−1 | BSA binding site from competition with site-markers [2]: preference for the Sudlow's site 2 in subdomain IIIA; HSA-binding constant K, marker: ibuprofen [5]: 1.41(±0.09) × 10^5 M^−1; HSA-binding constant K, marker: warfarin [5]: 4.62(±0.16) × 10^5 M^−1
